Results pooled from the literature.
Protocols differ between the studies behind these lines.
Target: BMP-2-inducible protein kinase (BMP2K, Homo sapiens, UniProt Q9NSY1)

| Structure (SMILES) | effect on | action | technique | concentration | quantity | result |
| --- | --- | --- | --- | --- | --- | --- |
| NS(=O)(=O)c1ccc(CNc2ccnc(Nc3cccc(CN4CCOCC4)c3)n2)cc1 | enzyme activity | inhibitor | radiometric | 1 µM | remaining activity | 51% |
| Nc1ncnc2occ(-c3ccc(NC(=O)Nc4cc(C(F)(F)F)ccc4F)cc3)c12 | cell-free assay | inhibitor |  | 20 µM | remaining signal | 59% |
| CN1CCc2cc(Nc3ncc(C4CC4)c(NCCCNC(=O)C4CCC4)n3)ccc2C1 | enzyme activity | inhibitor | radiometric | 1 µM | remaining activity | 3% |
| Cc1ccc(C(=O)NCc2ccsc2)cc1C#Cc1cn(C(C)C)c2ncnc(N)c12 | enzyme activity | inhibitor |  | 1 µM | activity vs control | 128% |
| CN(CCCC(F)(F)F)c1nccc(-c2cnn3ncccc23)n1 | binding |  |  | 1 µM | remaining binding | 100% |
| Cn1c2c(Cl)c(Cl)ccc2c2cc[nH]c(=O)c21 | thermal stability |  | DSF | 10 µM | ΔTm | > 8 °C |
| Cn1nc(C(=O)NCc2ccc(C(=O)O)cc2)cc1-c1ccc2[nH]ccc2c1 | cell-free assay |  | competition with immobilised ligand | 0.1 µM | remaining binding | 82% |
| Cc1ccc(C(=O)Nc2ccc(CN3CCN(C)CC3)c(C(F)(F)F)c2)cc1C#Cc1cnc2cccnn12 | enzyme activity | inhibitor |  | 23.5 nM | remaining activity | 95% |
| N#CC1(c2ccccn2)CCN(Cc2cc(C(=O)N3CCCC3)c(=O)n3ccccc23)CC1 | cell-free assay |  | competition with immobilised ligand | 1 µM | remaining binding | 92% |
| Cc1nn(CC(F)(F)F)cc1Nc1ncc(C2CC2)c(NCc2ccc(S(N)(=O)=O)cc2)n1 | enzyme activity | inhibitor | radiometric | 1 µM | remaining activity | 94% |
